# Assay results taken from ChEMBL document CHEMBL3407339, “A novel series of thiazolyl-pyrazoline derivatives: synthesis and evaluation of antifungal activity, cytotoxicity and genotoxicity” (Eur J Med Chem, 2015).
# What was measured:
# Nakaseomyces glabratus = assay: Antifungal activity against Candida glabrata clinical isolate after 48 hrs by broth microdilution assay; type: functional
# Procedure, shortened: (§1)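 Broth microdilution of DMSO stocks serially diluted in sterile water (4 to 0.0039 mg/mL). Yeasts grown on SDA at 37 °C for 24 h, suspended in double-strength PDB at 10⁵ spores/mL. Incubated at 37 °C for 48 h, then sprayed with 0.5% aqueous TTC. MIC = lowest concentration inhibiting visible growth. Ketoconazole reference.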
# Candida albicans = assay: Antifungal activity against Candida albicans ATCC 90028 after 48 hrs by broth microdilution assay; type: functional; conditions: ATCC 90028, 48 h; procedure, shortened: as §1
# Candida tropicalis = assay: Antifungal activity against Candida tropicalis NRLL Y 12968 after 48 hrs by broth microdilution assay; type: functional; conditions: NRLL Y 12968, 48 h; procedure, shortened: as §1
# Pichia kudriavzevii = assay: Antifungal activity against Candida krusei NRLL Y 7179 after 48 hrs by broth microdilution assay; type: functional; conditions: NRLL Y 7179, 48 h; procedure, shortened: as §1
# [Candida] zeylanoides = Antifungal activity against Candida zeylanoides NRLL Y 1774 after 48 hrs by broth microdilution assay; type: functional; conditions: Dujonia zeylanoides, NRLL Y 1774, 48 h; procedure, shortened: as §1
# Candida parapsilosis = assay: Antifungal activity against Candida parapsilosis NRLL Y 12696 after 48 hrs by broth microdilution assay; type: functional; conditions: Lodderomyces parapsilosis, NRLL Y 12696, 48 h; procedure, shortened: as §1
# Aspergillus flavus = assay: Antifungal activity against Aspergillus flavus NRRL 980 after 72 hrs by broth microdilution assay; type: functional; conditions: NRRL 980, 72 h
# Procedure, shortened: (§2)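 Compounds dissolved in DMSO, diluted in sterile distilled water from 4 to 0.0039 mg/mL. Molds grown on PDA at 25 °C for 5 days, suspended in double-strength PDB at 10⁵ spores/mL. Incubated at 25 °C for 72 h; mycelial growth read under stereo microscope. MIC = lowest concentration inhibiting visible growth. Ketoconazole reference.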
# Aspergillus niger = assay: Antifungal activity against Aspergillus niger ATCC 1094 after 72 hrs by broth microdilution assay; type: functional; conditions: ATCC 1094, 72 h; procedure, shortened: as §2
# Aspergillus parasiticus = assay: Antifungal activity against Aspergillus parasiticus NRRL 465 after 72 hrs by broth microdilution assay; type: functional; conditions: NRRL 465, 72 h; procedure, shortened: as §2
# Fusarium solani = assay: Antifungal activity against Fusarium solani NRRL 13414 after 72 hrs by broth microdilution assay; type: functional; conditions: NRRL 13414, 72 h; procedure, shortened: as §2
# Salmonella typhimurium [1] = assay: Mutagenicity in Salmonella typhimurium TA98 at 0.156 mg/ml after 48 hrs by AMES MPF assay in presence of Sprague-Dawley rat liver microsomal S9 fraction relative to baseline; type: toxicity, organism-based; conditions: salmonella enterica subsp. enterica serovar typhimurium
# Procedure, shortened: (§3)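 Ames MPF fluctuation test with TA98/TA100. Overnight cultures (37 °C, 14–16 h) mixed with exposure medium; ±Aroclor-1254-induced rat liver S9 (final 4.5% v/v). Compounds in DMSO, 0.156–5 mg/mL. 90 min exposure at 37 °C, then indicator medium; 48 wells per concentration, 48 h at 37 °C, in triplicate. Yellow wells counted; fold induction over baseline (mean + 1 SD of zero-dose control).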
# Salmonella typhimurium [2] = assay: Mutagenicity in Salmonella typhimurium TA98 at 0.3125 mg/ml after 48 hrs by AMES MPF assay in presence of Sprague-Dawley rat liver microsomal S9 fraction relative to baseline; type: toxicity, organism-based; conditions: salmonella enterica subsp. enterica serovar typhimurium; procedure, shortened: as §3
# Salmonella typhimurium [3] = assay: Mutagenicity in Salmonella typhimurium TA98 at 0.625 mg/ml after 48 hrs by AMES MPF assay in presence of Sprague-Dawley rat liver microsomal S9 fraction relative to baseline; type: toxicity, organism-based; conditions: salmonella enterica subsp. enterica serovar typhimurium; procedure, shortened: as §3
# Salmonella typhimurium [4] = assay: Mutagenicity in Salmonella typhimurium TA98 at 1.25 mg/ml after 48 hrs by AMES MPF assay in presence of Sprague-Dawley rat liver microsomal S9 fraction relative to baseline; type: toxicity, organism-based; conditions: salmonella enterica subsp. enterica serovar typhimurium; procedure, shortened: as §3
# Salmonella typhimurium [5] = assay: Mutagenicity in Salmonella typhimurium TA98 at 2.5 mg/ml after 48 hrs by AMES MPF assay in presence of Sprague-Dawley rat liver microsomal S9 fraction relative to baseline; type: toxicity, organism-based; conditions: salmonella enterica subsp. enterica serovar typhimurium; procedure, shortened: as §3
# Salmonella typhimurium [6] = assay: Mutagenicity in Salmonella typhimurium TA98 at 5 mg/ml after 48 hrs by AMES MPF assay in presence of Sprague-Dawley rat liver microsomal S9 fraction relative to baseline; type: toxicity, organism-based; conditions: salmonella enterica subsp. enterica serovar typhimurium; procedure, shortened: as §3
# Salmonella typhimurium [7] = assay: Mutagenicity in Salmonella typhimurium TA98 at 0.156 mg/ml after 48 hrs by AMES MPF assay in absence of Sprague-Dawley rat liver microsomal S9 fraction relative to baseline; type: toxicity, organism-based; conditions: salmonella enterica subsp. enterica serovar typhimurium; procedure, shortened: as §3
# Salmonella typhimurium [8] = assay: Mutagenicity in Salmonella typhimurium TA98 at 0.3125 mg/ml after 48 hrs by AMES MPF assay in absence of Sprague-Dawley rat liver microsomal S9 fraction relative to baseline; type: toxicity, organism-based; conditions: salmonella enterica subsp. enterica serovar typhimurium; procedure, shortened: as §3
# Salmonella typhimurium [9] = assay: Mutagenicity in Salmonella typhimurium TA98 at 0.625 mg/ml after 48 hrs by AMES MPF assay in absence of Sprague-Dawley rat liver microsomal S9 fraction relative to baseline; type: toxicity, organism-based; conditions: salmonella enterica subsp. enterica serovar typhimurium; procedure, shortened: as §3
# Salmonella typhimurium [10] = assay: Mutagenicity in Salmonella typhimurium TA98 at 1.25 mg/ml after 48 hrs by AMES MPF assay in absence of Sprague-Dawley rat liver microsomal S9 fraction relative to baseline; type: toxicity, organism-based; conditions: salmonella enterica subsp. enterica serovar typhimurium; procedure, shortened: as §3
# Salmonella typhimurium [11] = assay: Mutagenicity in Salmonella typhimurium TA98 at 2.5 mg/ml after 48 hrs by AMES MPF assay in absence of Sprague-Dawley rat liver microsomal S9 fraction relative to baseline; type: toxicity, organism-based; conditions: salmonella enterica subsp. enterica serovar typhimurium; procedure, shortened: as §3
# Salmonella typhimurium [12] = assay: Mutagenicity in Salmonella typhimurium TA98 at 5 mg/ml after 48 hrs by AMES MPF assay in absence of Sprague-Dawley rat liver microsomal S9 fraction relative to baseline; type: toxicity, organism-based; conditions: salmonella enterica subsp. enterica serovar typhimurium; procedure, shortened: as §3
# Salmonella typhimurium [13] = assay: Mutagenicity in Salmonella typhimurium TA100 at 0.156 mg/ml after 48 hrs by AMES MPF assay in presence of Sprague-Dawley rat liver microsomal S9 fraction relative to baseline; type: toxicity, organism-based; conditions: salmonella enterica subsp. enterica serovar typhimurium; procedure, shortened: as §3
# Salmonella typhimurium [14] = assay: Mutagenicity in Salmonella typhimurium TA100 at 0.3125 mg/ml after 48 hrs by AMES MPF assay in presence of Sprague-Dawley rat liver microsomal S9 fraction relative to baseline; type: toxicity, organism-based; conditions: salmonella enterica subsp. enterica serovar typhimurium; procedure, shortened: as §3
# Salmonella typhimurium [15] = assay: Mutagenicity in Salmonella typhimurium TA100 at 0.625 mg/ml after 48 hrs by AMES MPF assay in presence of Sprague-Dawley rat liver microsomal S9 fraction relative to baseline; type: toxicity, organism-based; conditions: salmonella enterica subsp. enterica serovar typhimurium; procedure, shortened: as §3
# Salmonella typhimurium [16] = assay: Mutagenicity in Salmonella typhimurium TA100 at 1.25 mg/ml after 48 hrs by AMES MPF assay in presence of Sprague-Dawley rat liver microsomal S9 fraction relative to baseline; type: toxicity, organism-based; conditions: salmonella enterica subsp. enterica serovar typhimurium; procedure, shortened: as §3
# Salmonella typhimurium [17] = assay: Mutagenicity in Salmonella typhimurium TA100 at 2.5 mg/ml after 48 hrs by AMES MPF assay in presence of Sprague-Dawley rat liver microsomal S9 fraction relative to baseline; type: toxicity, organism-based; conditions: salmonella enterica subsp. enterica serovar typhimurium; procedure, shortened: as §3
# Salmonella typhimurium [18] = assay: Mutagenicity in Salmonella typhimurium TA100 at 5 mg/ml after 48 hrs by AMES MPF assay in presence of Sprague-Dawley rat liver microsomal S9 fraction relative to baseline; type: toxicity, organism-based; conditions: salmonella enterica subsp. enterica serovar typhimurium; procedure, shortened: as §3
# Salmonella typhimurium [19] = assay: Mutagenicity in Salmonella typhimurium TA100 at 0.156 mg/ml after 48 hrs by AMES MPF assay in absence of Sprague-Dawley rat liver microsomal S9 fraction relative to baseline; type: toxicity, organism-based; conditions: salmonella enterica subsp. enterica serovar typhimurium; procedure, shortened: as §3
# Salmonella typhimurium [20] = assay: Mutagenicity in Salmonella typhimurium TA100 at 0.3125 mg/ml after 48 hrs by AMES MPF assay in absence of Sprague-Dawley rat liver microsomal S9 fraction relative to baseline; type: toxicity, organism-based; conditions: salmonella enterica subsp. enterica serovar typhimurium; procedure, shortened: as §3
# Salmonella typhimurium [21] = assay: Mutagenicity in Salmonella typhimurium TA100 at 0.625 mg/ml after 48 hrs by AMES MPF assay in absence of Sprague-Dawley rat liver microsomal S9 fraction relative to baseline; type: toxicity, organism-based; conditions: salmonella enterica subsp. enterica serovar typhimurium; procedure, shortened: as §3
# Salmonella typhimurium [22] = assay: Mutagenicity in Salmonella typhimurium TA100 at 1.25 mg/ml after 48 hrs by AMES MPF assay in absence of Sprague-Dawley rat liver microsomal S9 fraction relative to baseline; type: toxicity, organism-based; conditions: salmonella enterica subsp. enterica serovar typhimurium; procedure, shortened: as §3
# Salmonella typhimurium [23] = assay: Mutagenicity in Salmonella typhimurium TA100 at 2.5 mg/ml after 48 hrs by AMES MPF assay in absence of Sprague-Dawley rat liver microsomal S9 fraction relative to baseline; type: toxicity, organism-based; conditions: salmonella enterica subsp. enterica serovar typhimurium; procedure, shortened: as §3
# Salmonella typhimurium [24] = assay: Mutagenicity in Salmonella typhimurium TA100 at 5 mg/ml after 48 hrs by AMES MPF assay in absence of Sprague-Dawley rat liver microsomal S9 fraction relative to baseline; type: toxicity, organism-based; conditions: salmonella enterica subsp. enterica serovar typhimurium; procedure, shortened: as §3
# A549 = assay: Antiproliferative activity against human A549 cells after 24 hrs by XTT assay; type: functional, cell-based; conditions: A549, 24 h
# Procedure, shortened: (§4)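 A549 cells in RPMI and NIH/3T3 cells in DMEM, each with fetal calf serum, antibiotics and 7.5% NaHCO₃, at 37 °C, 5% CO₂. Seeded at 20,000 cells/well, 24 h, then compounds added in medium at 500–3.9 doses (final DMSO <0.1%) for 24 h. XTT read after 3 h at 480 nm (ref 680 nm). IC₅₀ by non-linear regression; triplicates; cisplatin control.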
# [25] = Cytotoxicity against mouse NIH/3T3 cells after 24 hrs by XTT assay; type: cell-based; conditions: NIH3T3, 24 h; procedure, shortened: as §4
structure (smiles),measurement,setting,value
Fc1ccc(C2CC(c3ccc(Cl)s3)=NN2c2nc(-c3ccccc3)cs2)cc1 (stereo unspecified),MIC,Nakaseomyces glabratus,125 µg/mL
same,MIC,Candida albicans,250 µg/mL
same,MIC,Candida tropicalis,250 µg/mL
same,MIC,Pichia kudriavzevii,250 µg/mL
same,MIC,[Candida] zeylanoides,250 µg/mL
same,MIC,Candida parapsilosis,250 µg/mL
same,MIC,Aspergillus flavus,125 µg/mL
same,MIC,Aspergillus niger,250 µg/mL
same,MIC,Aspergillus parasiticus,250 µg/mL
same,MIC,Fusarium solani,250 µg/mL
same,fold change (FC),Salmonella typhimurium [1],1.63
same,fold change (FC),Salmonella typhimurium [2],0.68
same,fold change (FC),Salmonella typhimurium [3],1.08
same,fold change (FC),Salmonella typhimurium [4],0.68
same,fold change (FC),Salmonella typhimurium [5],0.27
same,fold change (FC),Salmonella typhimurium [6],0.41
same,fold change (FC),Salmonella typhimurium [7],0
same,fold change (FC),Salmonella typhimurium [8],0
same,fold change (FC),Salmonella typhimurium [9],0.67
same,fold change (FC),Salmonella typhimurium [10],0
same,fold change (FC),Salmonella typhimurium [11],0
same,fold change (FC),Salmonella typhimurium [12],0.67
same,fold change (FC),Salmonella typhimurium [13],1.85
same,fold change (FC),Salmonella typhimurium [14],3.23
same,fold change (FC),Salmonella typhimurium [15],2.77
same,fold change (FC),Salmonella typhimurium [16],4.62
same,fold change (FC),Salmonella typhimurium [17],3.46
same,fold change (FC),Salmonella typhimurium [18],4.38
same,fold change (FC),Salmonella typhimurium [19],0
same,fold change (FC),Salmonella typhimurium [20],0.32
same,fold change (FC),Salmonella typhimurium [21],0.96
same,fold change (FC),Salmonella typhimurium [22],1.28
same,fold change (FC),Salmonella typhimurium [23],2.88
same,fold change (FC),Salmonella typhimurium [24],0.96
same,IC50,A549,> 500 µg/mL
same,IC50,[25],> 500 µg/mL
